Hits are enriched below; roughly 4% of the tested compounds scored in any of these assays.
ERa coact inh: ERα–SRC-1 coactivator interaction inhibitors, primary screen, biochemical, TR-FRET, ERα LBD, estradiol-bound. Estrogen receptor (Homo sapiens), P03372. TR-FRET ER-alpha LBD / SRC-1 peptide. inhibition, % at 25.6 µM. 1.7% of 86,000 active; in the data active = inhibition above about 50%;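 note: 0% = receptor plus peptide control and 100% = peptide only without receptor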
FAK blocker: FAK kinase inhibitors, primary screen, biochemical. Focal adhesion kinase 1 (Homo sapiens), Q05397. biochemical FAK kinase activity assay. inhibition, %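 (tested at 7 µM)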. 0.84% of 97,000 active. AID 727, 2007; in the data active = inhibition above about 19%;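 note: 0% = DMSO and 100% = reference compound high control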
HIV Rev-RRE inh: HIV-1 Rev-RRE binding inhibitors, primary screen, biochemical, FRET, protein-RNA interaction; P05866; Rev peptide-RRE RNA binding; inhibition, % at 8 µM; 0.79% of 97,000 active; AID 704, 2007;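 active = inhibition above the screen-wide mean plus 3 SD, cut at about 35% in these data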;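 note: 0% = median DMSO wells and 100% = median Neomycin B control wells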
Target sequence (P05866 whole entry, looked up): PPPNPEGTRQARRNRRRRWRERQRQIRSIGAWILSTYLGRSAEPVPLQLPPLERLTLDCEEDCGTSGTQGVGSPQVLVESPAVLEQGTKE
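Test system: Cy5-tagged RRE RNA duplex with fluorescein-tagged Rev peptide; Probe or stimulus: labelled Rev peptide; Schedule: 5 min preincubation and 15 min binding, 25 °C; Signal: FRET fluorescence readout; Evaluation: % inhibition from 671/540 nm acceptor-to-donor ratio, scaled between controls; Control set: DMSO and neomycin B.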
Smad3 FoxH1 inh: Smad3/FoxH1 peptide binding inhibitors, primary screen, biochemical, TR-FRET; Mothers against decapentaplegic homolog 3 (Homo sapiens), P84022; TR-FRET Smad3/Dy647-FoxH1 peptide binding, europium anti-His; inhibition, % at 25 µM; 0.29% of 88,000 active;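 active = compounds that reduce the energy-transfer binding signal between the protein and its labelled peptide by more than half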;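 note: 0% = Smad3 plus labelled peptide maximal FRET and 100% = peptide-only background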
Target sequence (P84022 whole entry, looked up): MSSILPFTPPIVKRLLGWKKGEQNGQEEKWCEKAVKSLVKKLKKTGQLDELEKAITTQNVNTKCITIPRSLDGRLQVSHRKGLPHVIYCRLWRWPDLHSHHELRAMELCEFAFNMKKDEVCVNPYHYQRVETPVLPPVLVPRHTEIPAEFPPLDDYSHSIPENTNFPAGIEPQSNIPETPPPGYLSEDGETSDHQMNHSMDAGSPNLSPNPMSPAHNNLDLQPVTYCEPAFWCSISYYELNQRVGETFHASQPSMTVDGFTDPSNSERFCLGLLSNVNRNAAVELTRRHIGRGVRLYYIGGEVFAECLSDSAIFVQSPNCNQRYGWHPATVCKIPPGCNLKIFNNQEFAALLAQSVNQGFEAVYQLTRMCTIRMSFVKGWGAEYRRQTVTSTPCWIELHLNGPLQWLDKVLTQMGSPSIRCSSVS
ERb SRC1 inh: inhibitors of ERβ-SRC1 coactivator interaction, primary screen, biochemical, TR-FRET, ERβ LBD, SRC-1 peptide. TR-FRET ER-beta LBD / SRC1-Cy5 peptide binding; receptor agonist-loaded with 1 µM estradiol. Estrogen receptor beta (Homo sapiens), Q92731. inhibition, % at 25.6 µM. 1.3% of 86,000 active;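 active = compounds whose percent inhibition of the receptor-coactivator binding signal exceeds about 50% in the single-dose screen, limit read from the data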;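 note: 0% = receptor plus peptide wells without compound and 100% = peptide-only wells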
ERa SRC1 pot: enhancers of ERα–SRC-1 coactivator binding, primary screen, biochemical, TR-FRET, ERα LBD, low estradiol; AID 639, 2007; TR-FRET ERalpha-LBD/SRC-Cy5 coactivator binding, 2 h; 100 = basal binding, no effect; 1.3% of 86,000 active; coactivator binding (% of control), % at 25.6 µM; Estrogen receptor (Homo sapiens), P03372; in the data active = activity above about 200%;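 note: binding measured in presence of low estradiol as agonist stimulus; 0% = peptide alone without receptor and 100% = receptor with peptide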
Active calls of the source: *; i = inactive; nt = not tested or not shown; [ ] = dose if it differs, or a comment.

SMILES	ERa coact inh	FAK blocker	HIV Rev-RRE inh	Smad3 FoxH1 inh	ERb SRC1 inh	ERa SRC1 pot
Cc1cc2nc([C@H](C)C(=O)c3ccc(Cl)cc3)c(=O)[nH]c2cc1C	nt	nt	nt	39.8	nt	nt
CCN1CCc2c(sc3c2c(NCc2ccco2)nc2nnnn23)C1	85.1*[fluorescence artefact?]	nt	nt	-1.1	61.7*[fluorescence artefact?]	19.6
N/C(=N\c1nc2ccccc2o1)NC(=O)c1ccccc1NC(=O)c1ccccc1	-2.0	-2.6	4.5	6.2	82.2*	122.0
CC(C)(C)NC(NC(=O)Cc1ccccc1)C(Cl)(Cl)Cl (stereo not given)	nt	-5.6	-1.5	nt	nt	nt
Cc1cc(N2CCC(C)CC2)nc2cccc(O)c12	-11.4	-2.3	8.2	1.0	-3.1	550.2*[fluorescence artefact?]
O=C(CSc1nc2c(cnn2-c2ccccc2)c(=O)[nH]1)c1ccc(Cl)cc1	13.8	9.7	3.6	3.9	8.5	329.2*
CCC1=NN2C(=N)/C(=C\c3ccc(SCc4ccco4)o3)C(=O)N=C2S1	74.6*	-1.8	36.2*	9.1	74.9*	36.5
CC(C)(N)CO[C@@H]1C[C@@H]2CC[C@@]1(C)C2(C)C	nt	nt	nt	2.8	nt	nt
CCOC(=O)C1=c2/c(=C/c3ccccc3OC)c(N)c(C#N)n2C(=O)C(c2ccccc2OC)S1 (stereo not given)	62.9*	-0.6	10.9	2.1	51.5*	128.8
COc1ccc(Cn2c(=O)[nH]c3cc(C(=O)NCc4ccc5c(c4)OCO5)ccc3c2=O)cc1	50.6*	0.5	3.8	-8.5	23.4	131.3
CCS(=O)(=O)Nc1ccc(C(=O)CC2(O)C(=O)Nc3ccccc32)cc1 (stereo not given)	-2.8	2.3	5.5	-0.5	-4.0	218.7*[fluorescence artefact?]
Cc1noc(C)c1COC(=O)c1ccc(-c2nc3ccccc3s2)s1	61.0*[fluorescence artefact?]	-3.2	4.4	14.8	42.3	151.8
CC(C)NC(=O)CSc1nc2ccccc2n1CC(=O)N1CCc2ccccc21	30.6	-10.1	3.3	-22.9	7.4	99.6
O=S(=O)(c1ccc2oc(-c3ccncc3)nc2c1)c1ccc2oc(-c3ccncc3)nc2c1	10.2	nt	nt	22.5	51.0*[fluorescence artefact?]	236.8*[fluorescence artefact?]
NNS(=O)(=O)c1cc(C(=O)O)cc(C(=O)O)c1	nt	nt	nt	-3.6	nt	nt
O=C(Nc1cccc(NC(=O)c2ccc(-c3ccc(Br)cc3)o2)c1)c1ccco1	71.1*[fluorescence artefact?]	1.9	-1.0	10.1	22.3	108.0
[O-]/N=C1/C(=[OH+])Nc2ccccc21.[O-]Nc1c([O+]=[Cu])[nH]c2ccccc12	nt	nt	nt	9.8	nt	nt
CC1(C)CC(NCc2ccc3c(c2)OCO3)CCO1 (stereo not given)	-7.0	-0.8	3.8	-0.8	-15.8	102.8
Nc1ccn([C@H]2O[C@H](CO)[C@@H]3[O][Sn]([c]4ccccc4)([c]4ccccc4)[O][C@@H]32)c(=O)n1	nt	nt	nt	7.4	nt	nt
Nc1ccc2nc(-c3ccccc3)[nH]c2c1	82.0*[fluorescence artefact?]	-0.2	10.7	-5.6	24.7	80.0
C[C@H](CCC(=O)O)[C@H]1CC[C@H]2[C@@H]3[C@@H](O)C[C@H]4C[C@@H](O)CC[C@]4(C)[C@H]3C[C@@H](O)[C@]12C	nt	nt	nt	12.2	nt	nt
Cn1c(=O)oc2ccc(C(=O)CSc3nnnn3-c3ccccc3)cc21	17.5	0.8	1.7	-22.7	11.2	283.6*[fluorescence artefact?]
Nc1ccn([C@H]2O[C@@H](COP(=O)(O)O)[C@H](O)[C@H]2O)c(=O)n1	nt	nt	nt	78.7*	nt	nt
Cc1nnc(SCC(=O)NCc2ccccc2)[nH]c1=O	-1.6	-3.4	5.7	62.8*	-26.1	116.7
COc1ccc(/C=N/NC(=O)c2[nH]ncc2Br)c(OC)c1	nt	16.2	0.5	nt	nt	nt
SMILES	ERa coact inh	FAK blocker	HIV Rev-RRE inh	Smad3 FoxH1 inh	ERb SRC1 inh	ERa SRC1 pot
COCCOC(=O)c1[nH]c2c(c1C)C(=O)CC(c1ccco1)C2 (stereo not given)	51.3*	nt	nt	1.6	50.0	138.8
CCOC(=O)c1cc2c(c(CSc3nc4ccccc4c(=O)n3Cc3ccco3)c1)OCOC2	8.8	-1.4	6.4	6.8	36.8	336.8*
COc1ccc2[nH]c3c(c2c1)CCn1c-3nc2ccccc2c1=O	80.4*	nt	nt	7.2	40.3	35.2
Cc1nn(Cc2c(F)c(F)c(F)c(F)c2F)c(C)c1NC(=O)c1ccc(COc2ccc(F)cc2)o1	nt	2.5	2.4	nt	nt	nt
CC(=O)c1c[nH]c2ccc(C)cc2c1=O	nt	3.1	14.5	nt	nt	nt
CC1CCN(S(=O)(=O)c2ccc(NC(=O)Cn3nnc(-c4ccccc4)n3)cc2)CC1	93.7*[fluorescence artefact?]	9.4	22.0	-3.0	76.0*[fluorescence artefact?]	126.3
O=C(O)CCC(=O)c1ccc2sc3ccccc3c2c1	nt	nt	nt	-13.7	nt	nt
CCOC(=O)c1cnc2cc(-c3ccc(C(C)(C)C)cc3)nn2c1N	nt	2.1	17.2	nt	nt	nt
COc1ccccc1C1(CC(=O)Nc2nccs2)CCOC(C(C)C)C1 (stereo not given)	nt	-6.2	5.1	nt	nt	nt
CC(C)c1ccc(/C=c2\sc3nc(-c4ccncc4)nn3c2=O)cc1	nt	-2.2	-1.5	nt	nt	nt
CCCSc1nc2c(cnn2-c2ccc(F)cc2)c(=O)[nH]1	nt	3.0	8.6	nt	nt	nt
Cc1[nH]c2ccccc2c1SCCN	-1.1	-0.7	1.2	4.0	-2.8	116.9
CC(Oc1ccc(Cl)cc1Cl)C(=O)Nc1ccc2oc(-c3ccncc3)nc2c1 (stereo not given)	25.5	1.8	-3.7	6.5	40.8	327.0*
Cc1cc(Cc2cc(C)c(N)cc2N)c(N)cc1N	nt	nt	nt	102.1*	nt	nt
N=C(N)SCc1cccc2c(=O)cc(-c3ccccc3)oc12	nt	nt	nt	7.6	nt	nt
CC(C)CC(c1nnnn1Cc1ccccc1)N1CCC(C(N)=O)CC1 (stereo not given)	-6.2	-1.0	-0.7	2.5	-12.3	210.3*[fluorescence artefact?]
O=C(O)c1ccncc1.O=C(O)c1ccncc1.[NH2-].[NH2-].[Pt]	nt	nt	nt	11.5	nt	nt
COc1ccc(S(=O)(=O)N(C)c2ccc(C(=O)NCCC(C)C)cc2)cc1	6.7	-0.8	16.1	68.8*	0.8	115.7
COc1nc(-c2ccccc2)ccc1-c1noc(-c2ccccc2)n1	17.6	-1.5	15.4	-6.0	10.4	166.0
Cn1c(SCC(=O)N2CCOCC2)nc2cccnc21	19.2	0.6	8.3	-3.9	22.3	435.1*[fluorescence artefact?]

High-throughput results from PubChem BioAssay.
